Data as given in ChEMBL document CHEMBL1137637, “Quinuclidine derivatives as potential antiparasitics” (Antimicrob Agents Chemother, 2007).
Converted amounts (≈) assume the structure as drawn.

Tests used:
[1] = system: Leishmania amazonensis; experiment: Antileishmanial activity against Leishmania mexicana amazonensis promastigotes by trypan blue exclusion method; format: functional, organism-based
How it was run: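 L. mexicana amazonensis promastigotes cultured in liver infusion-tryptose medium with lactalbumin and 10% FCS at 26°C, unagitated. Cultures started at 2 × 10⁶ cells/ml and drug added at 0.5–1 × 10⁷ cells/ml. Density counted by electronic particle counter and hemocytometer. Viability by trypan blue exclusion. Triplicate growth experiments.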

[2] = system: Leishmania donovani; experiment: Antileishmanial activity against Leishmania donovani MHOM/ET/67/L82 axenic amastigotes after 72 hrs by resazurin assay; format: functional, organism-based; conditions: MHOM/ET/67/L82, 72 h
How it was run: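 L. donovani MHOM/ET/67/L82 amastigotes grown axenically at 37°C in synthetic minimal medium at pH 5.4 with 10% heat-inactivated FBS under 5% CO2. 1 × 10⁵ amastigotes per well with seven threefold dilutions, 30 to 0.041 μg/ml. After 72 h, resazurin added for 2–4 h more. Fluorescence read at ex 536/em 588 nm. IC50 taken from sigmoidal curve. Run in duplicate, with an independent repeat for actives.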

[3] = system: L6; experiment: Cytotoxicity against rat L6 cells after 72 hrs by resazurin assay; format: cell-based; conditions: L6, 72 h
How it was run: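 L-6 cells seeded at 4 × 10⁴ cells/ml in RPMI 1640 with 10% FBS and 2 mM L-glutamine. After 24 h, medium replaced with serial drug dilution and incubated for 72 h at 37°C in 5% CO2. Resazurin added for 2–4 h, fluorescence read at ex 536/em 588 nm. IC50 from sigmoidal curve. Duplicate, with an independent repeat for actives.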

[4] = system: Trypanosoma cruzi; experiment: Antitrypanosomal activity against trypomastigotes of Trypanosoma cruzi Tulahuen C2C4 containing lacZ gene in rat L6 cells after 4 days by chlorophenol red-beta-D-galactopyranoside/Nonidet assay; format: functional, organism-based; conditions: Tulahuen C2C4, L6, 96 h
How it was run: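 L-6 rat myoblasts seeded at 2,000 cells/well in RPMI 1640 with 10% FBS and 2 mM L-glutamine. After 24 h, 5,000 T. cruzi Tulahuen C2C4 lacZ trypomastigotes added with serial drug dilution. Incubated at 37°C in 5% CO2 for 4 days. CPRG/Nonidet substrate added and colour read at 540 nm after 2–4 h. IC50 from sigmoidal curve. Duplicate determinations.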

[5] = system: Trypanosoma brucei rhodesiense; experiment: Trypanocidal activity against Trypanosoma brucei rhodesiense STIB 900 bloodstream form after 72 hrs by resazurin assay; format: functional, organism-based; conditions: STIB 900, 72 h
How it was run: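 T. b. rhodesiense STIB 900 bloodstream forms in MEM with 2-mercaptoethanol and 15% heat-inactivated horse serum, with serial drug dilutions. Incubated 72 h at 37°C in 5% CO2. Resazurin added for 2–4 h more, fluorescence read at ex 536/em 588 nm. IC50 from sigmoidal curve. Duplicate, with an independent repeat for actives.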

[6] = system: Plasmodium falciparum; experiment: Antiplasmodial activity after 48 hrs against chloroquine and pyrimethamine-resistant Plasmodium falciparum K1 in human erythrocytes by [3H]hypoxanthine uptake; format: functional, organism-based
How it was run: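 P. falciparum K1 in human red cells in RPMI 1640 with 5% Albumax, exposed to serial drug dilutions. Incubated 48 h at 37°C under reduced oxygen, then 0.5 μCi [³H]hypoxanthine per well for 24 h more. Cells harvested onto glass-fibre filters and counted by scintillation. Result expressed as % of untreated control, with IC50 from sigmoidal curve. Duplicate, plus an independent repeat for actives.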

[7] = system: Leishmania amazonensis; experiment: Inhibition of sterol biosynthesis in Leishmania mexicana amazonensis promastigotes assessed as reduction in exogenous cholesterol level at 10 uM after 96 hrs by gas-liquid chromatography; format: functional; design: scale not given: the % may be the effect or the level left
How it was run: (§1)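 L. mexicana promastigotes exposed to compound for 96 h. Total lipids extracted and neutral sterols separated from polar lipids by silicic acid column chromatography. Sterols analysed by TLC and by quantitative capillary gas-liquid chromatography with mass spectrometry. Composition expressed as mass % of free sterols, compared with untreated control.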

[8] = system: Leishmania amazonensis; experiment: Inhibition of sterol biosynthesis in Leishmania mexicana amazonensis promastigotes assessed as reduction in endogenous 5-dehydro episterol level at 10 uM after 96 hrs by gas-liquid chromatography; format: functional; design: scale not given: the % may be the effect or the level left; how it was run: as §1
[9] = system: Leishmania amazonensis; experiment: Inhibition of sterol biosynthesis in Leishmania mexicana amazonensis promastigotes assessed as reduction in endogenous episterol level at 10 uM after 96 hrs by gas-liquid chromatography; format: functional; design: scale not given: the % may be the effect or the level left; how it was run: as §1
[10] = target: T1, Farnesyltransferase, putative (Leishmania major, UniProt Q4Q5W4); experiment: Inhibition of Leishmania major recombinant squalene synthase expressed in Escherichia coli by liquid scintillation counter
T1 sequence (Q4Q5W4 whole entry): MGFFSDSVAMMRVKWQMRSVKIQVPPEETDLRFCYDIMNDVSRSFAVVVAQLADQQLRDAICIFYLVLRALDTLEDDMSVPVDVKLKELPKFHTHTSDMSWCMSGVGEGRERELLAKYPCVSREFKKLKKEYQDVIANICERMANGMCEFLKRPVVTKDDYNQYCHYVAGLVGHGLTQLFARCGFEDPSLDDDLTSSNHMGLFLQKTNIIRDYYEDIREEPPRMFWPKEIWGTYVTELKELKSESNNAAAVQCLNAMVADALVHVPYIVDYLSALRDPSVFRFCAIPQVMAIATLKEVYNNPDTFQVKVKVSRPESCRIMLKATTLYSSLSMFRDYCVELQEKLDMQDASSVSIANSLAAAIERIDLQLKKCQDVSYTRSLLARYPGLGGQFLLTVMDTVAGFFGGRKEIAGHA
How it was run: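 Soluble E. coli extract expressing L. major SQS truncated by 16 N-terminal and 40 C-terminal residues. Buffer: 50 mM phosphate pH 7.4, 20 mM MgCl2, 5 mM CHAPS, 1% Tween 80, 10 mM DTT, BSA, 0.25 mM NADPH, and a glucose-6-phosphate/G6PDH regenerating system. Substrate 0.5 μM radiolabelled farnesyl pyrophosphate. Squalene band counted by scintillation. IC50 from hyperbolic plot of five concentrations in duplicate, usually run twice.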

Row | SMILES | MIC [1] | IC50 [2] | IC50 [3] | IC50 [4] | IC50 [5] | IC50 [6] | Activity [7] | Activity [8] | Activity [9] | IC50 [10]
1 | CCOc1ccc(C#CC2(O)CN3CCC2CC3)cc1 (stereo not drawn) | > 10 µM | 10.5 µM | > 332 µM | 21.2 µM | 5.4 µM | 5.9 µM | 30% | 45.4% | 24.6% | –
2 | CCCCCCCCCCCCCCCCOP(=O)([O-])OCC[N+](C)(C)C [MILTEFOSINE] | – | 0.338 µM | – | – | – | – | – | – | – | –
3 | OC1(C#Cc2cnccn2)CN2CCC1CC2 (stereo not drawn) | 3 µM (≈ 0.688 µg/mL) | – | – | – | – | – | 33.8% | 52% | 14.2% | > 1 µM
4 | Nc1ccc(C#CC2(O)CN3CCC2CC3)cn1 (stereo not drawn) | > 10 µM | 10.8 µM | > 370 µM | 97 µM | 5.7 µM | > 21 µM | 13.2% | 75.2% | 11.6% | > 1 µM
5 | COc1cc([C@@H]2c3cc4c(cc3[C@H](O)[C@H]3COC(=O)[C@H]23)OCO4)cc(OC)c1OC [PODOFILOX] | – | – | 0.014 µM | – | – | – | – | – | – | –
6 | C1=C(c2cnc3ccccc3c2)C2CCN1CC2 | > 10 µM | 72.4 µM | 276 µM | 51.1 µM | 22.4 µM | 15 µM | 18.2% | 74.5% | 7.3% | > 1 µM
7 | O=C(O)c1cc(C#CC2(O)CN3CCC2CC3)ccc1O (stereo not drawn) | > 10 µM | – | – | – | – | – | 20.4% | 74% | 5.6% | > 1 µM
8 | OC[C@H]1CC2CCN1C[C@@H]2C#Cc1ccc2ccccc2c1 (stereo partly drawn) | > 10 µM | 12 µM | 50.4 µM | 5.3 µM | 1.4 µM | 3 µM | 23.1% | 65.7% | 11.2% | > 1 µM
9 | OC1(C#Cc2cccnc2)CN2CCC1CC2 (stereo not drawn) | > 10 µM | 9.2 µM | > 394 µM | > 131 µM | 173 µM | 18.9 µM | 12.9% | 75.9% | 11.2% | > 1 µM
10 | C1=C(c2cc3ccccc3o2)C2CCN1CC2 | > 10 µM | 82 µM | 177 µM | 61.3 µM | 17.1 µM | 6.2 µM | 12.2% | 60% | 27.8% | > 1 µM
11 | O=C(O)c1ccc(C#CC2(O)CN3CCC2CC3)cc1 (stereo not drawn) | > 10 µM | > 111 µM | > 332 µM | 90.2 µM | 146 µM | > 18.4 µM | 21.9% | 70.9% | 7.2% | > 100 µM
12 | Cc1ccc(N)cc1C#CC1(O)CN2CCC1CC2 (stereo not drawn) | > 10 µM | 28.5 µM | > 351 µM | > 117 µM | 62.4 µM | 11.7 µM | 20.7% | 72.8% | 6.5% | > 1 µM
13 | COCCCOc1ccc(C#C[C@@]2(O)CN3CCC2CC3)c(Cc2ccccc2)n1 | – | – | – | – | – | – | – | – | – | 0.033 µM
14 | CC(=O)c1ccc(C#CC2(O)CN3CCC2CC3)s1 (stereo not drawn) | > 10 µM | 18.9 µM | 194 µM | 72.6 µM | 30.3 µM | 10.2 µM | 22.3% | 67.8% | 9.9% | > 1 µM
15 | COC(=O)c1ccc(N)c(C#CC2(O)CN3CCC2CC3)c1 (stereo not drawn) | > 10 µM | 17.2 µM | > 300 µM | 44.9 µM | 30.8 µM | 10.9 µM | 19.3% | 74.3% | 6.4% | > 1 µM
16 | CO[C@H]1CN(c2ccc(C#C[C@@]3(O)CN4CCC3CC4)c(Cc3ccccc3)n2)C[C@H]1O | – | – | – | – | – | – | – | – | – | 0.013 µM
17 | OC[C@H]1CC2CCN1C[C@@H]2C#Cc1cnc2ccccc2c1 (stereo partly drawn) | > 10 µM | 40.3 µM | 38.9 µM | 33.8 µM | 10.9 µM | 2.7 µM | 18.7% | 69.7% | 11.6% | > 1 µM
18 | OC1(C#Cc2ccc(Cl)nc2)CN2CCC1CC2 (stereo not drawn) | > 10 µM | 16.3 µM | > 342 µM | > 114 µM | 53.3 µM | 9.3 µM | 20.1% | 71.7% | 8.2% | > 1 µM
19 | COc1ccc(C#CC2(O)CN3CCC2CC3)cc1 (stereo not drawn) | > 10 µM | 7 µM | > 350 µM | 67.2 µM | 18.4 µM | 8.2 µM | 19.8% | 66.8% | 13.4% | > 1 µM
